Not all results are given here.
Apaf1 activ: human Apaf-1 activation. O14727. Apaf-1 apoptosome caspase-3 activation, DEVD-Rh110 fluorescence; hits give low values. activity change, negative = activation, % at 20 µM. 330,000 compounds, 0.31% hits;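 active = activity change at or below -40% at 20 µM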
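Material: biochemical Apaf-1 apoptosome reconstitution; Medium: 20 mM HEPES buffer, pH 7.5, containing CHAPS and BSA; Reagent: dATP, cytochrome c, and (Z-DEVD)2-Rh110 caspase-3 substrate; Times: 30 min preincubation, 50 min reaction, room temperature; Signal: Rh110 fluorescence, excitation 480 nm, emission 540 nm; Measure: Caspase-3 activity via Apaf-1.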
Rh110 act interf: Rh110 signal interference in Apaf-1 activator counter-screen; Rh110 fluorescence interference, quenched caspase reaction, Ex480/Em540; AID 504616; 980 tested, under 10 active; fluorescence interference (activity change), % at 20 µM, hits read low; shares compounds with Apaf1 activ;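 active = mean activity change at or below -40% when tested at 20 µM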
Apaf-1 act conf2: confirmation of human Apaf-1 activators. shares compounds with Apaf1 activ. reconstituted apoptosome caspase-3 activity, DEVD-Rh110 fluorescence; hits give low values. activity change, negative = activation, % at 20 µM. 980 compounds, 5% hits. AID 504617;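 active = mean activity change at or below -40%, meaning activation of 40% or more, at 20 µM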
Apaf1 act interf: counter-screen for Apaf-1 activators: fluorescence interference, dose response; shares compounds with Apaf1 activ; fluorescence interference counterscreen, Apaf-1 activator assay; EC50, µM; 55 tested, under 10 active; call rule not given here
Starred values were filed as active, the others as inactive; nt = not tested or not shown.

SMILES	Apaf1 activ	Rh110 act interf	Apaf-1 act conf2	others
Cc1ccc2cc(C(c3nnnn3CC3CCCO3)N3CCc4ccccc4C3)c(=O)[nH]c2c1 (stereo not given)	87	nt	nt
COc1ccc(-c2cnc(OC(C)(C)C)nc2OC(C)(C)C)cc1OC	-265*	15	14
O=C(c1ccc(Cn2c(=O)[nH]c3ccccc3c2=O)cc1)N1CCN(c2ccc(Cl)cc2)CC1	41	nt	nt
COc1ccc(/C=N/Nc2cc(N(C)C)nc(N(C)C)n2)cc1	97	nt	nt
COc1cc2c(cc1OC)C(c1ccc(-c3ccc(Cl)c(Cl)c3)o1)=NCC2	41	nt	nt
COC(=O)c1c(NC(=O)c2nc3ccccc3s2)sc2c1CC(C)(C)NC2(C)C	58	nt	nt
c1ccc2c(C[C@@H]3CNCCN3CCCCC3CCCCC3)cccc2c1	71	nt	nt
COC(=O)c1ccc(C(=O)Nc2ccc(N)cc2N)cc1	48	nt	nt
COC(=O)C1=C(C)N(Cc2ccccc2)C(=NCc2ccccc2)N[C@H]1c1cccc(F)c1	41	nt	nt
Nc1ccc(Oc2ncccn2)cc1	44	nt	nt
COC(=O)c1ccc(N2CC3CNC(=O)C2(C(=O)OC)N3C)cc1 (stereo not given)	-6	nt	nt
C#CCOCCOCCOCCNc1nc(N2CCN(C(=O)CCCCCCCCCCNC(=O)Cn3cc(C[C@@H](C)O)nn3)CC2)nc(N2CCN(C(=O)CCCCCCCCCCNC(=O)[C@@H]([C@H](C)CC)n3cc(CCCCCN)nn3)CC2)n1	54	nt	nt
COC(=O)CCC(=O)OC1(C)C(=O)C2=CN(CCCOC(C)C)C(c3ccc(OC)cc3)=CC2=C(Br)C1=O (stereo not given)	79	nt	nt
CCOC(=O)CSc1nc2cc(C(=O)NCc3ccco3)ccc2c(=O)n1-c1ccc(F)cc1	-105*	3	12
COCCNc1nc(C)cc(-c2cc(C(=O)Nc3ccccc3)on2)n1	-53*	3	12
C#CCOCCOCCOCCNc1nc(N2CCN(C(=O)[C@H](CCCCN)n3cc([C@@H](N)C(C)CC)nn3)CC2)nc(N2CCN(C(=O)[C@H](Cc3cc4ccccc4[nH]3)n3cc([C@@H](N)C(C)CC)nn3)CC2)n1 (stereo not given in full)	53	nt	nt
Cc1cccc(N(C(=O)Cn2nnc3ccccc32)C(C(=O)NCc2ccco2)c2ccncc2)c1 (stereo not given)	-47*	2	9
CCN(CC)CCOc1ccc(/C(=C(\Cl)c2ccccc2)c2ccccc2)cc1	66	nt	nt
COc1ccc(C(CCN2CCOCC2)c2c(OC)cc(OC)c3c(-c4ccccc4)cc(=O)oc23)cc1 (stereo not given)	53	nt	nt
CC(=O)c1cc(O)c2ccccc2c1O	58	nt	nt
CCc1noc(C)c1C(=O)N1CCN(S(=O)(=O)c2c(C)cc(C)cc2C)CC1	57	nt	nt
CCCCn1c(NC(=O)c2ccc(Br)o2)c(S(=O)(=O)c2ccccc2)c2nc3ccccc3nc21	71	nt	nt
CCN1CCN(Cc2ccc(NC(=O)c3cc(NC(=O)c4cncc(-c5cccs5)c4)cc(OC)c3)cc2C(F)(F)F)CC1	68	nt	nt
c1ccc(-c2noc(CN3CCN(c4cnccn4)CC3)n2)cc1	-92*	3	1
C[C@H](CO)N1C[C@H](C)[C@@H](CN(C)Cc2ccc(Cl)c(Cl)c2)Oc2c(NC(=O)CCC(F)(F)F)cccc2C1=O	46	nt	nt
SMILES	Apaf1 activ	Rh110 act interf	Apaf-1 act conf2	others
COC(=O)c1c(C(C)=O)c(C)n(C)c1C	-343*	-1	11
Cc1oc2c(c1C(=O)c1ccccc1)C(=O)C(=O)c1ccccc1-2	91	nt	nt
COc1ccc(C(=O)c2ccc3oc(-c4ccc(OC)cc4)c(C#CCCO)c3c2)cc1	-65*	10	-16
Cc1ccccc1-c1cc2c(nn1)-c1ccccc1C2=O	97	nt	nt
C#CCOCCOCCOCCNc1nc(N2CCN(C(=O)[C@H]([C@@H](C)CC)n3cc([C@@H](N)Cc4ccc(O)cc4)nn3)CC2)nc(N2CCN(C(=O)[C@H](Cc3cc4ccccc4[nH]3)n3cc([C@@H](N)CC(C)C)nn3)CC2)n1	63	nt	nt
Cc1cccc(CN2C(=O)/C(=C\c3ccc(C(=O)NCCCN4CCN(C)CC4)cc3)Oc3ccccc32)c1	53	nt	nt
Oc1cccc(C=Nc2cccc3ccccc23)c1O	74	nt	nt
COc1ccc(S(=O)(=O)Nc2cc(SCC(=O)O)c(O)c3ccccc23)cc1	85	nt	nt
Cc1ccc(N(CC(N)=O)C2SC(=O)N(C)C2=O)cc1 (stereo not given)	-488*	8	12
Cc1ccc(-n2nc3ccc(NC(=O)C(C)C)cc3n2)cc1	-152*	5	7
CCc1ccc(CNc2ccc(O)cc2)cc1	96	nt	nt
COc1ccc2c(c1)Cc1sc(NC(=O)c3cccs3)nc1-2	87	nt	nt
CC1CCCN(C2=C(NS(=O)(=O)c3ccc(Br)cc3)C(=O)c3ccccc3C2=O)C1 (stereo not given)	51	nt	nt
O=C(Nc1cccc2cccnc12)c1cccc([N+](=O)[O-])c1	-342*	10	17
CCc1ccccc1NC(=O)CCNS(=O)(=O)c1cc(Br)cnc1N	49	nt	nt

Screening data from PubChem.
